An excerpt weighted towards active compounds, which were near 1.8% of everything screened.
PTPN22 act – increases human PTPN22 phosphatase activity; Q9Y2R2; recombinant LYP, DiFMUP fluorescence; 0 = plate median, 100 = signal doubled; activation, % at 2 µM; 96,000 compounds, 0.11% hits; AID 697;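 active = activation at 2 µM above a set limit, the mean plus 5 SD, cut at about 37% in these data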
Target sequence (Q9Y2R2 whole entry, looked up): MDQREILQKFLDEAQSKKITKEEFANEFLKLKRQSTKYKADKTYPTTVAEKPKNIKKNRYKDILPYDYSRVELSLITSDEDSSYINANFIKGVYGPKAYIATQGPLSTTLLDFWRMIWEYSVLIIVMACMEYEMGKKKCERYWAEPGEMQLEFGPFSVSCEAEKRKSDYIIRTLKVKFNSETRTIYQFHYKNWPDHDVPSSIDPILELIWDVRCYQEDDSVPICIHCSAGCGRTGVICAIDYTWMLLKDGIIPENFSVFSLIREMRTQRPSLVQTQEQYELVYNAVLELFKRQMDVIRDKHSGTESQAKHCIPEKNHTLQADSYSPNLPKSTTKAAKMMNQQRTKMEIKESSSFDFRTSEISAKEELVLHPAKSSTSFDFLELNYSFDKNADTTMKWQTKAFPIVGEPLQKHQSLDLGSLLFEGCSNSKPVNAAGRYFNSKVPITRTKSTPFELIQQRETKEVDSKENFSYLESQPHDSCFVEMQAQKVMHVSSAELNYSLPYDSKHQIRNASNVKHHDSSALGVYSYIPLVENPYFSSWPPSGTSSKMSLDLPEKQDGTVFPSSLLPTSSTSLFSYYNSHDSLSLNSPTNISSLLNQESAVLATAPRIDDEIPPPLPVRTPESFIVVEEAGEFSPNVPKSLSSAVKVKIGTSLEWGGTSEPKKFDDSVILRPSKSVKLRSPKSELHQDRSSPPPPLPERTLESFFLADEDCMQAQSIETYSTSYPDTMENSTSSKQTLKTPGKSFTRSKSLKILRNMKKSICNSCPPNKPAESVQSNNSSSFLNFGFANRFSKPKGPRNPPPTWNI
Rev-RRE block – inhibitors of HIV-1 Rev-RRE RNA interaction; P05866; Rev peptide-RRE RNA binding, FRET; inhibition, % at 8 µM; 97,000 compounds, 0.79% hits; AID 704;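 active = inhibition above the screen-wide mean plus 3 SD, cut at about 35% in these data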
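Material: labelled RRE RNA duplex and labelled Rev peptide / Buffer or medium: HEPES pH 7.5 salt buffer with EDTA / Compound dosing: single point, 8 µM final nominal compound concentration / Benchmarks: DMSO low control, neomycin B high control / Timing: 5 min preincubation and 15 min binding, 25 °C / Technique: FRET fluorescence readout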
EphB4 antag – blocks human EphB4 binding to ephrin-B2 | P54760 | EphB4 LBD / TNYL-RAW-Alexa532 peptide, fluorescence polarization | inhibition, % at 7 µM | 97,000 compounds, 0.15% hits | AID 720;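 active = inhibition above the screen-wide mean inhibition plus 3 SD, cut at about 15% in these data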
Plk1 PBD FP – blocks phosphopeptide binding to human Plk1 polo box domain | P53350 | inhibition, %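 (tested at about 20 µM)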 | AID 693 | 97,000 compounds, 0.13% hits | Plk1 PBD phosphopeptide binding, fluorescence polarization; in the data active = inhibition above about 34%, passing the limit was not always enough
PLK1 kinase inh – PLK1 (human) kinase inhibition | P53350 | recombinant PLK1 kinase, TR-FRET peptide phosphorylation | inhibition, % at 10 µM | 97,000 compounds, 0.53% hits | AID 619;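 active = inhibition of 50% or more in the single-concentration screen; inactive = inhibition below 50%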
LYP inh 2 – blocks human PTPN22 phosphatase activity | Q9Y2R2 | recombinant LYP catalytic domain, DiFMUP fluorescence | inhibition, % at 2 µM | 96,000 compounds, 0.21% hits | AID 640;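 active = inhibition at 2 µM at or above a set limit, the screen mean plus 3 SD, cut at about 24% in these data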
Large screens that a line does not name were inactive; [ ] = remark or other dose.

CCOc1ccc(NC(=O)CCn2c(=O)[nH]c3ccsc3c2=O)cc1	none
CCOC(=O)CC(=O)CSc1nc(-c2ccc3c(c2)OCO3)cc(C(F)(F)F)c1C#N	Rev-RRE block 61
CC1C/C(=N/O)C(C)CN1 (stereo not drawn)	PLK1 kinase inh 53
CC1(C)C(=O)N(OCc2ccccc2)C(C)(C)C(=O)N1OCc1ccccc1	none
O=C(NC(NC(=S)Nc1ccccc1)C(Cl)(Cl)Cl)c1cccc(Cl)c1 (stereo not drawn)	none
COC(=O)c1sccc1-n1cccc1C(=O)C(=O)N1CC(C)OC(C)C1 (stereo not drawn)	none
C=CCN1C(=O)S/C(=C\c2ccc(N3CCOCC3)cc2C)C1=O	Rev-RRE block 39
CN1CCc2c(sc(N)c2C(N)=O)C1	none
CCC(C(=O)NCc1ccco1)N(C(=O)CNS(=O)(=O)c1ccccc1)c1ccc(OC)cc1 (stereo not drawn)	none
O=C(O)c1ccc(-n2nnnc2SCc2ccccc2F)cc1	PLK1 kinase inh 59 (no result: PTPN22 act, LYP inh 2)
C=CCOc1cccc(C2C(C(=O)c3ccco3)=C(O)C(=O)N2CCN(CC)CC)c1 (stereo not drawn)	PLK1 kinase inh 52
N#CC(c1cccc(C(F)(F)F)c1)(c1ncc(C(F)(F)F)cc1Cl)N1CCOCC1 (stereo not drawn)	LYP inh 2 40
Cc1ccccc1C1C(C#N)=C2NC(=O)c3c(sc4c3CCCCC4)N2C2=C1C(=O)CC(C)(C)C2 (stereo not drawn)	Rev-RRE block 40
CCC(=O)Nc1nc(=S)ss1	none
CCOc1cc(/C=N\Nc2ccc([N+](=O)[O-])cc2)ccc1OCC(=O)Nc1ccc(C)c(C)c1	none
COc1ccc(S(=O)(=O)N2CCC(C(=O)N3CCCCC3)CC2)cc1Cl	none
Cn1cc([N+](=O)[O-])c(C(=O)Nc2cc(Oc3cccnc3)cc([N+](=O)[O-])c2)n1	none
CCOCC(=O)Nc1nnc(SCCOC)s1	PLK1 kinase inh 52
CCN(CC)c1ccc(NC(=O)COc2ccc(C)cc2)cc1	none
C=CCc1cc(C)cc(C)c1OCCn1cncn1	EphB4 antag 17
CCCCCn1nc(-c2ccccc2)c2nc3ccccc3nc21	Rev-RRE block 90[fluorescence artefact?]
Cc1ccc(S(=O)(=O)c2c(N)n(Cc3ccco3)c3nc4ccccc4nc23)cc1	Rev-RRE block 60
CCOC(=O)Cc1c(C)nc2c(-c3ccc(OC)cc3)c(C)nn2c1C	none
O=C1/C(=C/c2ccccc2)NC(=S)N1C(c1ccccc1)c1ccccc1	none
Cn1c(=O)oc2cc(S(=O)(=O)NCC3CCCO3)ccc21 (stereo not drawn)	Rev-RRE block 53
O=C1/C(=C/c2ccc(N3CCCC3)cc2)NC(=S)N1C1CC1	Rev-RRE block 137[fluorescence artefact?]
Cc1ccc(Cn2c(N)c(S(=O)(=O)c3cccs3)c3nc4ccccc4nc32)cc1	none
CCOc1ccc(N(CC(=O)Nc2ccc(OC)cc2)S(=O)(=O)c2c(C)noc2C)cc1	none
Cc1ccc(C(=O)NCc2ccco2)cc1S(=O)(=O)Nc1cccc(Cl)c1	none
O=C(Nc1cccn(Cc2c(Cl)cccc2Cl)c1=O)c1ccccc1Cl	none
C=CCNC(=O)NC(=O)COC(=O)c1cccnc1SC	none
CC(=O)Nc1cccc(NC(=O)CSc2nnc(Cc3cccn3C)n2-c2ccc(C)cc2)c1	EphB4 antag 16
CC(=O)N(C)c1nnc(-c2ccccn2)s1	none
O=C(CSc1nc2ccc(S(=O)(=O)N3CCOCC3)cc2[nH]1)N1CCOCC1	LYP inh 2 34
N#Cc1c(N)n(CCc2ccc(F)cc2)c2nc3ccccc3nc12	none
CC12CCC(C(=O)N(NC(=O)c3cc(Cl)ccc3O)C1=O)C2(C)C (stereo not drawn)	none
CCCCCCc1cc2cc(C(=O)NCc3ccccc3)c(=N)oc2cc1O	Rev-RRE block 104[fluorescence artefact?]
CCc1nnc(NC(=O)C2c3ccccc3Oc3ccccc32)s1	none
O=C(c1ccc(Cl)cc1)c1cnc(-c2ccc(Cl)cc2)s1	LYP inh 2 41
CCCNC(=O)NC(=O)COC(=O)c1ccc(OC)c(S(=O)(=O)N2CCCc3ccccc32)c1	none
COc1cc(/C=N\Nc2ccc([N+](=O)[O-])cc2)ccc1OCC(=O)Nc1ccc(C)c(C)c1	Rev-RRE block 76[fluorescence artefact?]
Cc1cccc(S(=O)(=O)c2c(N)n(Cc3ccco3)c3nc4ccccc4nc23)c1	Rev-RRE block 74
COc1ccc(CCn2c(C)cc(C(=O)CSc3nnc(N)s3)c2C)cc1	EphB4 antag 16
Cc1ccccc1Nc1c(N)c(=O)oc2ccccc12	none
COc1ccccc1NC(=O)N1CCN(c2ccccn2)CC1	PLK1 kinase inh 62 (no result: PTPN22 act, LYP inh 2)
C=CCNC(=S)NNC(=O)c1cccc2ccccc12	none
O=c1oc2ccccc2cc1-c1nc(-c2cccs2)cs1	Rev-RRE block 62
COC(=O)c1ccc(COc2ccc3c(C)c(C)c(=O)oc3c2C)o1	EphB4 antag 22
CCN=c1scc(C)n1/N=C/c1ccc(O)c(O)c1O	PLK1 kinase inh 55
CCc1nnc(NS(=O)(=O)c2ccc(NC(=S)NC(=O)/C=C/c3ccc(C(C)C)cc3)cc2)s1	LYP inh 2 33
Oc1[nH]c2ccccc2c1N=Nc1nc2ccccc2s1	EphB4 antag 15
CNc1nnc(-c2cc3ccccc3oc2=O)s1	Rev-RRE block 52
Cc1ccc(S(=O)(=O)N=Nc2c(O)[nH]c3ccccc23)cc1	none
Cc1cccc(N=c2oc3cc(O)ccc3cc2C(N)=O)c1	Rev-RRE block 47
Cc1ccc(/C=C/C2=Cc3c(sc(NC(=O)CSc4n[nH]c(N)n4)c3C#N)C(C)(C)C2)o1	Rev-RRE block 47
Cc1ccc(S(=O)(=O)Nc2nc3ccccc3nc2NCc2ccco2)cc1	Rev-RRE block 46
Cc1nc(COC(=O)c2c(C)nn(-c3ccccc3)c2C)cs1	none
CCOc1ccc(N(CC(=O)NC(C)CC)S(=O)(=O)c2c(C)noc2C)cc1 (stereo not drawn)	PLK1 kinase inh 63 (no result: PTPN22 act, LYP inh 2)
CCCN(C(=S)Nc1ccccc1)C1CCS(=O)(=O)C1 (stereo not drawn)	none
CCOCC(=O)Nc1nnc(COCC)s1	none
CN1/C(=C\C=Nc2ccccc2)C(C)(C)c2ccccc21	none
COc1ccc(CSc2nnc(C)n2N)cc1	Rev-RRE block 47
CCCCn1c2nc3ccccc3nc2c2c(=O)n(CCC)cnc21	none
Cc1cc(/C=C2/SC(=S)N(c3cccc(Cl)c3)C2=O)c(C)n1-c1cccnc1	Rev-RRE block 39
COc1ccc(-n2c(COc3cccc4ccccc34)nnc2SCC(=O)NCc2ccco2)cc1	none
CNC(=S)NNC(=O)c1cccn(Cc2cccc(Cl)c2)c1=O	LYP inh 2 60
